From ChEMBL document CHEMBL4334433, “BIM-46174 fragments as potential ligands of G proteins” (Medchemcomm, 2019) come the findings set out here.

Active and inactive are the calls of the source. The calls are words filed in the database; no cut-off is given here.

Common to all, as to assay type: cell-based
For data set [1], the system named is HEK293. The data set is described as follows: Cytotoxicity against human HEK293 cells assessed as reduction in cell viability at 100 uM incubated for 22 hrs by CellTiter-BlueTM cell viability assay. The settings on record: hek293, 22 h. In outline:
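HEK293 cells were seeded at 25,000 per well on poly-D-lysine and grown overnight, then exposed to compound for 22 h. CellTiter-Blue reagent was added for a further 2 h, and resorufin fluorescence was read at excitation 560 nm and emission 590 nm.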
For orientation: The colour change of resazurin is a common sign of viable cells or microbes.

For data set [2], the target named is T1, Guanine nucleotide-binding protein G(q) subunit alpha (Homo sapiens) (UniProt P50148).
T1 sequence (whole entry): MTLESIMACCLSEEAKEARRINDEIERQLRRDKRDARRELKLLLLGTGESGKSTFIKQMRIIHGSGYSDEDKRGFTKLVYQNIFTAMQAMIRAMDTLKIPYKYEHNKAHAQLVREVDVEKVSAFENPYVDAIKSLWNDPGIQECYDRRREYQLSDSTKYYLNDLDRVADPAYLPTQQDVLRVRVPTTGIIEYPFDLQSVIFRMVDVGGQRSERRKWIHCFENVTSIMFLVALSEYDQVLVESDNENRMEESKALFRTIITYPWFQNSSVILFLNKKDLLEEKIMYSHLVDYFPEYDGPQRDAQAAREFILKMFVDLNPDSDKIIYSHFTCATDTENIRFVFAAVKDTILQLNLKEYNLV
The data set can be described thus: Inhibition of Galpha-q in human HEK293 cells assessed as reduction in CCh-induced IP1 accumulation at 100 uM preincubated for 2 hrs followed by CCh stimulation and measured after 35 mins by time resolved fluorescence assay. The procedure, abridged: (§1)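 HEK293 wt cells were grown in DMEM with 10% FBS and penicillin/streptomycin at 37 °C and 5% CO2. Cells were plated at 60,000 per well and pre-incubated 15 min at 37 °C. Compound was added in stimulation buffer for 2 h at 37 °C, followed by buffer containing 100 µM carbachol (concentration in the added buffer) for 35 min. IP1 was read by HTRF (620/665 nm ratio).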

For data set [3], the target named is T1, Guanine nucleotide-binding protein G(q) subunit alpha (Homo sapiens). The data set can be described thus: Inhibition of Galpha-q in human HEK293 cells assessed as reduction in CCh-induced IP1 accumulation preincubated for 2 hrs followed by CCh stimulation and measured after 35 mins by time resolved fluorescence assay. The procedure, abridged: as §1
For data set [4] the target is unchanged. The data set is described as follows: Inhibition of Galpha-q in human HEK293 cells harbouring PL3alpha mutant assessed as reduction in CCh-induced IP1 accumulation preincubated for 2 hrs followed by CCh stimulation and measured after 35 mins by time resolved fluorescence assay.

For `N[C@@H](CS)C(=O)N1CCn2cc(-c3ccccc3)nc2[C@@H]1CC1CCCCC1`, the Activity result in data set [1] was “Toxic”. In data set [2], the inhibition entry is “Active”.
As to `O=C1Cn2cc(-c3ccccc3)nc2CCN1`, the Activity entry in data set [1] is given as “Non-Toxic”. For the same compound, the inhibition result in data set [2] was “inactive”.
For `O=C1CCn2cc(-c3ccccc3)nc2CN1`, the Activity entry in data set [1] is “Non-Toxic”. For the same compound, in data set [2], the inhibition result is “inactive”. The inhibition entry in data set [3] is “Dose-dependent effect”. Moreover, in data set [4], the inhibition result was “Active”.
`O=C1CCn2cc(-c3ccccc3)nc2[C@H](CC2CCCCC2)N1`: in data set [1], the Activity result was “Non-Toxic”. Also, the inhibition result in data set [2] is “inactive”.
Consider `N[C@@H](CS)C(=O)N1CCNC(=O)[C@@H]1CC1CCCCC1`, for which the Activity result in data set [1] is reported as “Non-Toxic”. The inhibition result in data set [2] was “inactive”.
For `N[C@@H](CS)C(=O)N1CCNC(=O)C1`, in data set [1], the Activity result was “Non-Toxic”. For the same compound, the inhibition entry in data set [2] was “inactive”.
Take `O=C1Cn2cc(-c3ccccc3)nc2[C@H](CC2CCCCC2)N1`: in data set [1], the Activity result is “Non-Toxic”. Besides, the inhibition result in data set [2] was “inactive”.
With `O=C1Cn2cc(-c3ccccc3)nc2CN1`, the Activity entry in data set [1] is given as “Non-Toxic”. In addition, the inhibition entry in data set [2] was “inactive”. Besides, the inhibition entry in data set [3] was “Dose-dependent effect”. Moreover, the inhibition entry in data set [4] was “Active”.
With `O=C1Cn2cc(-c3ccccc3)nc2[C@H](CC2CCCCC2)CN1`, the Activity result in data set [1] was “Non-Toxic”. In data set [2], the inhibition entry is “inactive”.
